Bioassay records deposited in PubChem BioAssay by several laboratories.
CHOP inh – inhibitors of CHOP induction in ER stress response; CHO-K1 CHOP-promoter luciferase, tunicamycin-induced, 15-18 h; inhibition, % at 10 µM; hit rate 3.8% among 220,000; AID 2732;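 active = compounds that reduced the stress-induced luciferase reporter signal by more than about 70% of percent inhibition, limit read from the data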;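 also: 0% = tunicamycin plus vehicle and 100% = wells without tunicamycin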
A1 inh – inhibitors of the anti-apoptotic protein A1, read as caspase activation. MEF A1-2A-BIM cells, Caspase-Glo 3/7 luminescence, 3 h; percent of clofoctol response, vehicle zero. caspase activation, % (test concentration not listed). hit rate 0.066% among 330,000. AID 2462;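 active = over half of replicate activation scores above 10%, or exactly half above 10 with the replicate mean above 10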
XBP1 UPR activ – activators of adaptive arm of unfolded protein response (XBP1); CHO-XBP1 luciferase reporter, IRE1-XBP1 UPR activation, luminescence; percent of tunicamycin response, DMSO as zero; activation, % at 20 µM; hit rate 0.33% among 330,000; AID 463104;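 active = versus positive control, 20 µM dose yields 30% or more activation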;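 also: 100% = tunicamycin at 10 µg/mL and 0% = DMSO only wells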
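Material – CHO cell line with stable XBP1 luciferase reporter · Buffer or medium – F12 plus 10% FBS · Compound – single point, 20 µM final compound, 1% DMSO · Schedule – 16-18 h cell attachment at 37 °C, then 6 h compound exposure · Signal – Steady-Glo luminescence read · Benchmarks – high control tunicamycin 10 µg/mL final, low control DMSO vehicle only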
UPR CHOP act – apoptotic UPR (CHOP) activation | CHO-CHOP luciferase reporter, luminescence; percent of tunicamycin response over DMSO baseline | hit rate 0.34% among 330,000 | activation, % at 10 µM;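 active = at 10 µM dose, activation of 40% or more, normalized to positive control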;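 also: 100% = tunicamycin at 10 µg/mL and 0% = DMSO alone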
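Assay system: CHO-CHOP cells, stable luciferase reporter of PERK-eIF2a-CHOP signalling / Buffer or medium: F12 plus 10% serum / Compound dosing: one dose, 10 µM in 0.5% DMSO / Times: 6 h compound treatment, 37 °C / Technique: luciferase luminescence / Read-out: % reporter activation, DMSO baseline versus tunicamycin full activation / Benchmarks: tunicamycin and DMSO controls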
* = called active by the depositor; ? = inconclusive; . = no result given; ! = not active in a repeat. The entries come from a sample that favours hits as a whole.

SMILES	CHOP inh	A1 inh	XBP1 UPR activ	UPR CHOP act
Cc1ccc(/C=C2\C(=O)ON=C2c2ccccc2)o1	12	1	2	2
COc1cc(/C=C2\SC(c3ccc(C)cc3)=NC2=O)ccc1O	86*	1	-3	-6
C/C(=N\NC(=O)COc1ccc(C(C)(C)C)cc1)c1ccccc1	81*	0	-4	1
CCOc1ccc(N2C(=O)c3ccccc3NC2(C)CC)cc1 (stereo not drawn)	.	-7	-1	4
CCc1ccc(Nc2nnc(SCn3nnc4ccccc4c3=O)s2)cc1	82*	0	-1	1
C=CCn1c(O)c(N=NC(=O)c2ccc3c(c2)OCO3)c2ccccc21	4	-3	14	0
S=C(NCCSCc1ccc(Cl)cc1)Nc1ccccc1	80*	0	-1	-1
CCCCCCn1c(CN2CCC(C)CC2)nc2c1c(=O)n(C)c(=O)n2C	76*	0	-4	-1
CCOC(=O)c1c(N)nn(C(=O)C(C)(C)C)c1-c1ccccc1	94*	?	1	1
Cc1ccc2nc(C(Cl)(Cl)Cl)nc(N/N=C/c3ccncc3)c2c1	72*	0	-1	0
Cn1c(SCC(=O)Nc2cc(C(C)(C)C)nn2-c2ccccc2)nc2ccccc21	41	0	-2	-2
C=CCn1cnc2scc(-c3ccc(C)cc3)c2c1=O	75*	0	0	-2
CC(C)OC(=O)CC(=O)CSc1nc2c(cc1C#N)CCCC2	80*	-2	-2	1
Clc1ccc(Sc2cnc3ccccc3n2)cc1	76*	0	0	3
COc1ccc(C2C3=C(CC(C)(C)CC3=O)Oc3ncn(CC(C)C)c(=N)c32)cc1 (stereo not drawn)	6	0	-2	0
CCOC(=O)C1CCN(CCC(=O)Nc2cc(C)ccc2C)CC1	.	1	-6	0
COc1cccc(OCCCOc2ccccc2C(C)C)c1	71*	0	-2	-1
NNC(=O)c1ccc(COc2ccc3ccccc3c2)cc1	85*	-1	-2	2
CCOC(=O)c1sc(Nc2ccccc2)nc1C	32	-1	4	4
CCOC(=O)C1=C(O)c2ccccc2C(=O)/C1=C\c1ccc(C)cc1	-29	-1	.	.
Cc1cc(C(=O)OCC(=O)Nc2nc(-c3ccccc3)cs2)c(C)o1	94*	1	-1	0
CCCOc1cccc(C(=O)Nc2cc(NC(=O)c3ccco3)ccc2OC)c1	36	1	-3	0
O=C(c1ccccc1)c1c[nH]c(C(=O)C(Cl)(Cl)Cl)c1	19	1	-2	0
Cn1cc(C2=C(c3ccc(Cl)cc3Cl)C(=O)NC2=O)c2ccccc21	86*	0	-4	3
O=S(=O)(c1cccc2cccnc12)n1cnc2ccccc21	11	1	-2	-1
SMILES	CHOP inh	A1 inh	XBP1 UPR activ	UPR CHOP act
CCn1nc(C(=O)O)c(=O)c2cc3c(cc21)OCO3	96*!	0	-5	-1
Cc1cccc(C)c1NC(=O)CSc1nc(C)c(CC(=O)c2ccc(Br)cc2)c(C)c1C#N	91*	3	23	2
CCn1ncc(C(=O)Nc2ccc(S(=O)(=O)N3CCCC3)cc2)c1C	10	-1	-3	2
CCOc1ccccc1Nc1nc(-c2sc(NC(=O)c3cccc(Cl)c3)nc2C)cs1	76*	0	3	-1
O=C(Nc1ccccc1)Nc1cccc(C(F)(F)F)c1	32	-1	8	1
N#CCC(=O)N/N=C/c1cn(Cc2ccccc2C#N)c2ccccc12	-8	0	3	2
O=C(Nc1ccc(Cl)cc1)Nc1ccc2c(c1)OCO2	.	-3	2	7
O=C(COC(=O)c1c(F)cccc1F)Nc1ccc2[nH]c(=O)[nH]c2c1	9	0	4	0
C[C@H](NC(=O)OC(C)(C)C)C(=O)N/N=C/C1=Cc2ccccc2OC1	13	0	-2	-1
CCOc1nc(Nc2ccc(OC)c(Cl)c2)nc(OCC)n1	83*	-1	0	-2
O=C(Nc1nc(-c2ccccc2)cs1)c1ccc(Br)o1	74*	0	5	6
CC(C)(C)c1ccc(C(=O)OCC(=O)Nc2sc3c(c2C#N)CCC3)cc1	90*	0	-3	0
Cc1[nH]c2ccccc2c1CN1CCc2ccccc2C1	91*	0	-3	9
CCOC(=O)c1ccc(NC(=O)c2nc[nH]c2C(=O)N[C@@H](CC(C)C)C(=O)OC(C)(C)C)cc1	25	-1	2	2
COc1ccc(OC)c(/C=C/C(=O)N2CCCc3ccccc32)c1	28	0	3	1
Cn1c(CCCOc2ccc(Cl)cc2Cl)nnc1SCC(=O)Nc1cccc(F)c1	62	1	0	2
O=c1c2[nH]c3ccccc3c2ncn1CCN1CCNCC1	89*	-1	-1	-1
CN1CCN(c2ccccc2NC(=O)c2cccc(OCc3ccccc3)c2)CC1	78*	0	-2	0
COC(=O)C(C)Oc1cc(OC(C)C(=O)OC)c2c(-c3ccccc3)cc(=O)oc2c1 (stereo not drawn)	.	5.3*	7	1
COc1ccccc1CCNC(=O)CCSc1nc(-c2ccco2)cc(C(F)(F)F)n1	29	0	3	-2
CC(C)(C)C1CCC2(CC1)CC(=O)c1ccccc1O2 (stereo not drawn)	74*	1	-1	0
O=C(O)c1cc2c(cc1Br)OCCCO2	-13	0	-3	2
CCC(NC(=S)Nc1ccccc1)C(=O)O (stereo not drawn)	-1	0	-1	0
CCOc1ccc(NC(=O)CN2C(=O)S/C(=C/c3cccn3C)C2=O)cc1	-7	-1	-4	3
Cc1cccc(NC(=O)CSc2nnc(C)c(=O)n2N)c1C	12	0	-1	1
SMILES	CHOP inh	A1 inh	XBP1 UPR activ	UPR CHOP act
COc1cccc(-c2nnc3n2N=C(c2cc(OC)ccc2OC)CS3)c1	48	0	8	3
Cc1ccccc1C(C(=O)NCc1ccco1)N(CC1CCCO1)C(=O)Cn1nnc2ccccc21 (stereo not drawn)	-2	1	-4	-1
O=C(c1ccc(S(=O)(=O)NCc2ccco2)cc1)N1CCCC(C(F)(F)F)C1 (stereo not drawn)	.	1	-3	-1
COc1cc(NC(=O)c2cccc(C)c2)ccc1NC(=O)c1cc2ccccc2o1	.	8.2*	20	16
OC1(c2ccc3c(c2)OCO3)CCN(Cc2ccccn2)CC1	16	1	2	2
Cc1ccc(S(=O)(=O)N2CN(CC3CCCO3)c3nc4ccccc4nc32)cc1 (stereo not drawn)	.	0	-3	0
